Measurements published in ChEMBL document CHEMBL4118057, “Cytotoxic Bagremycins from Mangrove-Derived Streptomyces sp. Q22” (J Nat Prod, 2017).
Calls of active or inactive are those of the source. The rule behind the calls is not given here.

Key:
Staphylococcus aureus = assay: Antimicrobial activity against methicillin-resistant Staphylococcus aureus ATCC 43300 after 12 hrs by micro broth dilution method; type: functional, organism-based
Outline: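 Test compounds serially diluted in 50% DMSO in broth microdilution plates. Each well received 2 μL of a 10^8 cf/mL culture, then incubated at 37 °C for 12 h overnight and read by eye. Clear wells and the next dilutions were plated on nutrient agar for 12 h at 37 °C. MIC was taken as the growth-inhibiting dilution. Gentamicin served as positive control.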

Escherichia coli = assay: Antimicrobial activity against Escherichia coli ATCC 25922 after 12 hrs by micro broth dilution method; type: functional, organism-based
Outline: (§1)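 Micro broth dilution: compound stock serially diluted with 50% DMSO (final volume 200 μL), inoculated with 2 μL of 10^8 cf/mL culture, incubated 37 °C for 12 h. Clear wells and the next dilutions plated on nutrient agar, incubated 37 °C for 12 h. MIC taken as the dilution that inhibited growth.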

Candida albicans = assay: Antimicrobial activity against Candida albicans after 12 hrs by micro broth dilution method; type: functional, organism-based; outline: as §1
U-87 MG [1] = assay: Cytotoxicity against human U87MG cells after 72 hrs by sulforhodamine B assay; type: functional, cell-based, U-87MG ATCC
Outline: (§2)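 SRB assay. C6 and U251 in DMEM with 10% FBS, SHG44 in RPMI-1640, all at 37 °C, 5% CO2. Cells adhered 24 h, then were exposed to a range of concentrations for 72 h. Fixed in cold 50% TCA at 4 °C for 1 h, stained with 0.4% SRB for 10 min, rinsed with 1% acetic acid. Dye dissolved in 10 mM Tris, OD read at 515 nm. Viability taken as treated/control OD; IC50 by logistic fit; n = 5.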

U-251 = assay: Cytotoxicity against human U251 cells after 72 hrs by sulforhodamine B assay; type: functional, cell-based; details: U-251, 72 h; outline: as §2
[2] = Cytotoxicity against human SHG44 cells after 72 hrs by sulforhodamine B assay; type: functional, cell-based; details: SHG-44, 72 h; outline: as §2
C6 = assay: Cytotoxicity against rat C6 cells after 72 hrs by sulforhodamine B assay; type: functional, cell-based; details: C6, 72 h; outline: as §2
U-87 MG [3] = assay: Induction of apoptosis in human U87MG cells assessed as increase in total apoptotic cells at 10 uM after 24 hrs by annexin-V-FITC/propidium iodide staining based flow cytometric method relative to control; type: functional, U-87MG ATCC
Outline: (§3)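 U87MG cells were exposed for 24, 48 or 72 h, and 1 × 10^6 cells were harvested and washed in cold PBS. They were stained in binding buffer with annexin V-FITC and PI for 15 min at room temperature. Flow cytometry used 488 nm excitation with emission at 530/575 nm. Early plus late apoptotic cells were summed, and the untreated control was subtracted.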

U-87 MG [4] = assay: Induction of apoptosis in human U87MG cells assessed as increase in total apoptotic cells at 10 uM after 48 hrs by annexin-V-FITC/propidium iodide staining based flow cytometric method relative to control; type: functional, U-87MG ATCC; outline: as §3
U-87 MG [5] = assay: Induction of apoptosis in human U87MG cells assessed as increase in total apoptotic cells at 10 uM after 72 hrs by annexin-V-FITC/propidium iodide staining based flow cytometric method relative to control; type: functional, U-87MG ATCC; outline: as §3
U-87 MG [6] = assay: Cell cycle arrest in human U87MG cells assessed as increase in accumulation at G0/G1 phase at 0.8 uM after 12 hrs by propidium iodide staining based flow cytometric method relative to control; type: functional, U-87MG ATCC
U-87 MG [7] = assay: Cell cycle arrest in human U87MG cells assessed as accumulation at S phase at 0.8 uM after 12 hrs by propidium iodide staining based flow cytometric method (reference value: 32.49%); type: functional, U-87MG ATCC
U-87 MG [8] = assay: Cell cycle arrest in human U87MG cells assessed as accumulation at G2/M phase at 0.8 uM after 12 hrs by propidium iodide staining based flow cytometric method (reference value: 9.37%); type: functional, U-87MG ATCC
U-87 MG [9] = assay: Induction of apoptosis in human U87MG cells assessed as increase in total apoptotic cells at 2.2 uM after 24 hrs by annexin-V-FITC/propidium iodide staining based flow cytometric method relative to control; type: functional, U-87MG ATCC; outline: as §3
U-87 MG [10] = assay: Induction of apoptosis in human U87MG cells assessed as increase in total apoptotic cells at 2.2 uM after 48 hrs by annexin-V-FITC/propidium iodide staining based flow cytometric method relative to control; type: functional, U-87MG ATCC; outline: as §3
U-87 MG [11] = assay: Induction of apoptosis in human U87MG cells assessed as increase in total apoptotic cells at 2.2 uM after 72 hrs by annexin-V-FITC/propidium iodide staining based flow cytometric method relative to control; type: functional, U-87MG ATCC; outline: as §3
U-87 MG [12] = assay: Induction of apoptosis in human U87MG cells assessed as increase in total apoptotic cells at 4.4 uM after 24 hrs by annexin-V-FITC/propidium iodide staining based flow cytometric method relative to control; type: functional, U-87MG ATCC; outline: as §3
U-87 MG [13] = assay: Induction of apoptosis in human U87MG cells assessed as increase in total apoptotic cells at 4.4 uM after 48 hrs by annexin-V-FITC/propidium iodide staining based flow cytometric method relative to control; type: functional, U-87MG ATCC; outline: as §3
U-87 MG [14] = assay: Induction of apoptosis in human U87MG cells assessed as increase in total apoptotic cells at 4.4 uM after 72 hrs by annexin-V-FITC/propidium iodide staining based flow cytometric method relative to control; type: functional, U-87MG ATCC; outline: as §3
U-87 MG [15] = assay: Cell cycle arrest in human U87MG cells assessed as increase in accumulation at G0/G1 phase at 2.2 uM after 12 hrs by propidium iodide staining based flow cytometric method relative to control; type: functional, U-87MG ATCC
U-87 MG [16] = assay: Cell cycle arrest in human U87MG cells assessed as increase in accumulation at G0/G1 phase at 4.4 uM after 12 hrs by propidium iodide staining based flow cytometric method relative to control; type: functional, U-87MG ATCC
U-87 MG [17] = assay: Cell cycle arrest in human U87MG cells assessed as increase in accumulation at G0/G1 phase at 8.8 uM after 12 hrs by propidium iodide staining based flow cytometric method relative to control; type: functional, U-87MG ATCC
U-87 MG [18] = assay: Cell cycle arrest in human U87MG cells assessed as accumulation at S phase at 2.2 uM after 12 hrs by propidium iodide staining based flow cytometric method (reference value: 32.49%); type: functional, U-87MG ATCC
U-87 MG [19] = assay: Cell cycle arrest in human U87MG cells assessed as accumulation at S phase at 4.4 uM after 12 hrs by propidium iodide staining based flow cytometric method (reference value: 32.49%); type: functional, U-87MG ATCC
U-87 MG [20] = assay: Cell cycle arrest in human U87MG cells assessed as accumulation at S phase at 8.8 uM after 12 hrs by propidium iodide staining based flow cytometric method (reference value: 32.49%); type: functional, U-87MG ATCC
U-87 MG [21] = assay: Cell cycle arrest in human U87MG cells assessed as accumulation at G2/M phase at 2.2 uM after 12 hrs by propidium iodide staining based flow cytometric method (reference value: 9.37%); type: functional, U-87MG ATCC
U-87 MG [22] = assay: Cell cycle arrest in human U87MG cells assessed as accumulation at G2/M phase at 4.4 uM after 12 hrs by propidium iodide staining based flow cytometric method (reference value: 9.37%); type: functional, U-87MG ATCC
U-87 MG [23] = assay: Cell cycle arrest in human U87MG cells assessed as accumulation at G2/M phase at 8.8 uM after 12 hrs by propidium iodide staining based flow cytometric method (reference value: 9.37%); type: functional, U-87MG ATCC

| SMILES | Activity (Staphylococcus aureus) | Activity (Escherichia coli) | Activity (Candida albicans) | IC50 (U-87 MG [1]) [µM] | IC50 (U-251) [µM] | IC50 [2] [µM] | IC50 (C6) [µM] | also measured |
| --- | --- | --- | --- | --- | --- | --- | --- | --- |
| C=Cc1ccc(OC(=O)c2ccc(O)c(N)c2S)cc1 | inactive | inactive | inactive | – | – | – | – | – |
| C=Cc1ccc(OC(=O)c2ccc(O)cc2)cc1 | inactive | inactive | inactive | – | – | – | – | – |
| C=Cc1ccc(OC(=O)c2ccc(O)c(NC(C)=O)c2)cc1 | inactive | inactive | inactive | 10.2 | 9.7 | 7.3 | 13.3 | – |
| COc1cccc2c1C(=O)c1c(O)c3c(c(O)c1C2=O)C[C@@](O)(C(=O)CO)C[C@@H]3O[C@H]1C[C@H](N)[C@H](O)[C@H](C)O1 [DOXORUBICIN] | – | – | – | 0.4 | 3.3 | 1.9 | 0.5 | Activity (U-87 MG [3]): 3.17%; Activity (U-87 MG [4]): 10.42%; Activity (U-87 MG [5]): 26.87%; Activity (U-87 MG [6]): 24.74%; Activity (U-87 MG [7]): 10.84%; Activity (U-87 MG [8]): 6.28% |
| O=C1Oc2ccc(cc2)[C@H](O)CNc2cc1ccc2O | inactive | inactive | inactive | – | – | – | – | – |
| C=Cc1ccc(O[C@H]2O[C@H](CO)[C@H](O)[C@H](O)[C@H]2O)cc1 | inactive | inactive | inactive | – | – | – | – | – |
| C=Cc1ccc(O)cc1 | inactive | inactive | inactive | – | – | – | – | – |
| C=Cc1ccc(OC(=O)c2ccc(O)c(N)c2SC[C@@H](NC(C)=O)C(=O)O)cc1 | inactive | inactive | inactive | 2.2 | 4.3 | 2.4 | 6.4 | Activity (U-87 MG [9]): 0.96%; Activity (U-87 MG [10]): 20.59%; Activity (U-87 MG [11]): 58.32%; Activity (U-87 MG [12]): 3.36%; Activity (U-87 MG [13]): 61.16%; Activity (U-87 MG [14]): 93%; Activity (U-87 MG [15]): 5.71%; Activity (U-87 MG [16]): 16.18%; Activity (U-87 MG [17]): 20.56%; Activity (U-87 MG [18]): 27.23%; Activity (U-87 MG [19]): 16.76%; Activity (U-87 MG [20]): 13.77%; Activity (U-87 MG [21]): 8.92%; Activity (U-87 MG [22]): 8.92%; Activity (U-87 MG [23]): 7.53% |
| C=Cc1ccc(OC(=O)c2ccc(O)c(N)c2)cc1 | inactive | inactive | inactive | – | – | – | – | – |
